{"source": "ChEMBL document CHEMBL2176966", "about": "“Discovery of 6,7-dihydro-5H-pyrrolo[2,3-a]pyrimidines as orally available G protein-coupled receptor 119 agonists” (J Med Chem, 2012)", "key": {"[1]": {"test": "Ratio of drug level brain to plasma in rat at 30 mg/kg", "type": "ADME, organism-based", "set-up": "dose 30 mg/kg", "details": "read-out: BPR"}, "[2]": {"system": "Rattus norvegicus", "test": "Dose normalized AUC (0 to 24 hrs) in rat at 30 mg/kg", "type": "ADME, organism-based", "set-up": "dose 30 mg/kg", "details": "in vivo"}, "[3]": {"test": "Half life in rat at 30 mg/kg", "type": "ADME, organism-based", "set-up": "dose 30 mg/kg", "details": "in vivo"}, "[4]": {"molecular_target": "T1, Glucose-dependent insulinotropic receptor (Homo sapiens, UniProt Q8TDV5)", "T1 sequence (Q8TDV5 whole entry)": "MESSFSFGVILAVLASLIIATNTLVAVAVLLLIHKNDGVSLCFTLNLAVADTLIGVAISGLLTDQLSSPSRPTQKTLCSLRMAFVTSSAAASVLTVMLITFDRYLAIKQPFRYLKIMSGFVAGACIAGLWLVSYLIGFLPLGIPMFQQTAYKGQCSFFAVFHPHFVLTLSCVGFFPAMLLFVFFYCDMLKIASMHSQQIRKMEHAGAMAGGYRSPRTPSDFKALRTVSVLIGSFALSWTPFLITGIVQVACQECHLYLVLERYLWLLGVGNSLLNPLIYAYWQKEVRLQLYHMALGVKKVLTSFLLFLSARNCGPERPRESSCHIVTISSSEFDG", "test": "Agonist activity at human GPR119 receptor expressed in CHO-K1 cells co-expressing 6CRE-luciferase gene after 5 hrs by luciferase reporter gene assay", "type": "functional, cell-based", "details": "read-out: pEC50 (converted)"}, "[5]": {"system": "Rattus norvegicus", "test": "Antihyperglycemic activity in Sprague-Dawley rat assessed as reduction of acetaminophen AUC (0 to 2 hrs) at 10 mg/kg, po relative to control", "type": "functional", "set-up": "scale not given: the % may be the effect or the level left", "procedure,_shortened": "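Male Sprague-Dawley rats, fasted overnight, dosed orally at 10 mL/kg in 0.5% HPMC/0.1% Tween80 (vehicle or compound) at −120 min. Pramlintide (15 μg) was given to a positive-control cohort at −15 min. Baseline plasma was taken at time 0, then acetaminophen (65 mg) by gavage. The plasma acetaminophen concentration–time profile was followed for 3 h; AUC 0–2 h was compared with vehicle.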"}, "[6]": {"system": "Rattus norvegicus", "test": "Increase of C-peptide level in Wistar rat at 10 mg/kg, po up to 5 mins", "type": "functional, organism-based", "set-up": "dose 10 mg/kg", "procedure,_shortened": "(§1)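 Male Wistar rats (300–350 g) with jugular and femoral vein catheters, one week post-surgery, fasted overnight. Randomized to vehicle (n = 19) or oral compound (n = 8). About 90 min after gavage, a hyperglycemic clamp was started: a glucose bolus into the femoral vein, then variable-rate infusion holding glucose at 190–210 mg/dL. Serum C-peptide was measured by RIA, first phase 0–5 min and second phase 10–90 min.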"}, "[7]": {"system": "Rattus norvegicus", "test": "Increase of C-peptide level in Wistar rat at 10 mg/kg, po after 10 to 90 mins", "type": "functional, organism-based", "set-up": "dose 10 mg/kg", "procedure,_shortened": "as §1"}, "[8]": {"system": "Mus musculus", "test": "Increase in glucagon level in GPR119 knockout mouse at 30 mg/kg, po after 60 mins", "type": "functional, organism-based", "set-up": "dose 30 mg/kg", "procedure,_shortened": "(§2)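 Wild-type and GPR119 knockout mice, fasted overnight, were dosed by oral gavage (30 mg/kg, 10 mL/kg, 0.5% HPMC/0.1% Tween80 vehicle). Plasma was obtained from cardiac blood at 60 min in chilled K2-EDTA containing DPP-4 inhibitor and aprotinin, then stored at −80 °C. Hormone levels were compared with vehicle; n = 8–10.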"}, "[9]": {"system": "Mus musculus", "test": "Increase in PYY level in GPR119 knockout mouse at 30 mg/kg, po after 60 mins", "type": "functional, organism-based", "set-up": "dose 30 mg/kg", "procedure,_shortened": "as §2"}, "[10]": {"system": "Mus musculus", "test": "Increase in GLP-1 level in GPR119 knockout mouse at 30 mg/kg, po after 60 mins by electrochemiluminescence assay", "type": "functional, organism-based", "set-up": "dose 30 mg/kg", "procedure,_shortened": "(§3)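 Wild-type and GPR119 knockout mice, fasted overnight, received vehicle (0.5% HPMC/0.1% Tween80) or 30 mg/kg by oral gavage at 10 mL/kg. At 60 min, blood was taken by cardiac puncture under isoflurane into chilled K2-EDTA tubes with DPP-4 inhibitor and aprotinin (250 KIU/mL). Plasma was spun at 4 °C and stored at −80 °C. Total GLP-1 was measured by electrochemiluminescence immunoassay; n = 10.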"}, "[11]": {"system": "Mus musculus", "test": "Increase in GIP level in GPR119 knockout mouse at 30 mg/kg, po after 60 mins by ELISA relative to control", "type": "functional, organism-based", "set-up": "dose 30 mg/kg", "procedure,_shortened": "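Overnight-fasted wild-type or GPR119 knockout mice were given vehicle (0.5% HPMC/0.1% Tween80) or 30 mg/kg orally at 10 mL/kg. Cardiac blood was drawn 60 min post-dose under isoflurane into chilled K2-EDTA with DPP-4 inhibitor and aprotinin (250 KIU/mL). Plasma was prepared at 4 °C and held at −80 °C. Total GIP was measured by ELISA; n = 10.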"}, "[12]": {"system": "Mus musculus", "test": "Increase in GLP-1 level in GPR119 transgenic wild type mouse at 30 mg/kg, po after 60 mins by electrochemiluminescence assay relative to control", "type": "functional", "procedure,_shortened": "as §3"}, "[13]": {"system": "PCC", "test": "Induction of GLP1 secretion in C57BL/6 mouse PCC cells at 0.1 to 1 uM after 24 hrs", "type": "functional, cell-based", "procedure,_shortened": "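Primary colonic crypts were isolated from mouse colon by three 15 min, 37 °C digests with collagenase II, dispase I, DNase I and hyaluronidase, then pooled and washed. Crypts were seeded on Matrigel-coated plates in high-glucose DMEM with 10% FBS and allowed to attach for 24 h. GLP-1 secretion was then assayed as for GLUTag cells (2 h KRB exposure, electrochemiluminescent active GLP-1 immunoassay).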"}, "[14]": {"test": "Equilibrium solubility of the compound in fasted simulated intestinal fluid", "type": "physicochemical"}, "[15]": {"molecular_target": "T2, MAO-B (Homo sapiens, UniProt P27338)", "T2 sequence (P27338 whole entry)": "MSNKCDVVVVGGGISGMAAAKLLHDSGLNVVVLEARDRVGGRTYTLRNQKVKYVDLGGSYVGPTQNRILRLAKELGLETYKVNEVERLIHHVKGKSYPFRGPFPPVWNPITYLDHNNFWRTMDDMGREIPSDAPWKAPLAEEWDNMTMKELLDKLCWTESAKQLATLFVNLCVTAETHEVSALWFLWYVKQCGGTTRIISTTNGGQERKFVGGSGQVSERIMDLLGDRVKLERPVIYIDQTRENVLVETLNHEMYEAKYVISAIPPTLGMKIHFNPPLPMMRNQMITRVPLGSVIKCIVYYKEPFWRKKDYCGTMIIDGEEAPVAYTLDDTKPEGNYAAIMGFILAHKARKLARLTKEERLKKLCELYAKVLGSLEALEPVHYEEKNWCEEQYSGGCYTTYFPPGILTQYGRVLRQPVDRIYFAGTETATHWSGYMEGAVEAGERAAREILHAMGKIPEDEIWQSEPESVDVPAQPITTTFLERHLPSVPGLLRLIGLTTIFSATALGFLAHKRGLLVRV", "test": "Inhibition of MAO-B at 10 uM", "procedure,_shortened": "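Compound was tested at 10 μM in a panel of 68 receptors, ion channels and enzymes. Percent inhibition or stimulation was recorded.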"}, "[16]": {"test": "Volume of distribution at steady state in mouse at 30 mg/kg", "type": "ADME, organism-based", "set-up": "dose 30 mg/kg", "details": "in vivo, read-out: Vdss"}, "[17]": {"test": "Half life in mouse at 30 mg/kg", "type": "ADME, organism-based", "set-up": "dose 30 mg/kg", "details": "in vivo"}, "[18]": {"test": "Cmax in mouse at 30 mg/kg", "type": "ADME, organism-based", "set-up": "dose 30 mg/kg", "details": "in vivo"}, "[19]": {"organism": "Rattus norvegicus", "test": "Potentiation of 12 mM of glucose-induced insulin secretion in rat islet at 0.3 uM"}}, "note": "Calls of active or inactive are those of the source. The rule behind the calls is not given here."}
{"smiles": "CC(C)OC(=O)N1CCC(Oc2ncnc3c2CCN3c2ccc(S(C)(=O)=O)cc2F)CC1", "values": [{"measurement": "Kp", "setting": "[1]", "result": 0.7}, {"measurement": "AUC/dose", "setting": "[2]", "result": 2.04, "unit": "µg·h/mL"}, {"measurement": "half-life", "setting": "[3]", "result": 8.7, "unit": "h"}, {"measurement": "EC50", "setting": "[4]", "result": 50.1, "unit": "nM"}, {"measurement": "Activity", "setting": "[5]", "result": 27, "unit": "%"}, {"measurement": "Activity", "setting": "[6]", "result": "Active"}, {"measurement": "Activity", "setting": "[7]", "result": "Active"}, {"measurement": "Activity", "setting": "[8]", "result": "inactive"}, {"measurement": "Activity", "setting": "[9]", "result": "inactive"}, {"measurement": "Activity", "setting": "[10]", "result": "inactive"}, {"measurement": "Activity", "setting": "[11]", "result": "inactive"}, {"measurement": "fold change (FC)", "setting": "[12]", "result": 4}, {"measurement": "Activity", "setting": "[13]", "result": "Active"}, {"measurement": "solubility thermodynamic", "setting": "[14]", "result": 4, "unit": "µg/mL"}, {"measurement": "inhibition at 10 µM", "setting": "[15]", "result": 54, "unit": "%"}, {"measurement": "Vd", "setting": "[16]", "result": 0.7, "unit": "L/kg"}, {"measurement": "half-life", "setting": "[17]", "result": 2.8, "unit": "h"}, {"measurement": "Cmax", "setting": "[18]", "result": 8.4, "unit": "µM"}, {"measurement": "Activity", "setting": "[19]", "result": "Active"}]}
